*1 amine or outer side, *2 acyl side, *3 side chain or, on linkers, in order; H or OH if unused. Where a SMILES comes first, the peptide text is derived from it. Bridges are numbered along the chain shown (N, C = ends). [ ]: non-standard residue; d: D form. The star is where a group is joined. X1 = NC1=N[C@@H]([C@H](N[*:1])C(=O)[*:2])C[C@H](O)N1; ΔAla(Z-3-ureido) = NC(=O)N/C=C(\N)C(=O)O; pNA = O=[N+]([O-])c1ccc(N*)cc1; AMC = Cc1cc(=O)oc2cc(N*)ccc12; β3hOrn = NCCC[C@H](N)CC(=O)*; Dap = NC[C@H](N)C(=O)O; Boc = CC(C)(C)OC(=O)*; Bn = c1ccc(C*)cc1
Experiments:
[1] = target: Human immunodeficiency virus type 1 integrase (Human immunodeficiency virus 1) (UniProt Q7ZJM1); conditions: at 1 mM
[2] = target: Human immunodeficiency virus type 1 integrase (Human immunodeficiency virus 1) (UniProt Q7ZJM1); conditions: at 200 µM
[3] = target: T1, Human immunodeficiency virus type 1 integrase (Human immunodeficiency virus 1, UniProt Q7ZJM1)
[4] = target: T1, Human immunodeficiency virus type 1 integrase; remark: listed apart in the source
[5] = target: Human immunodeficiency virus type 1 integrase (Human immunodeficiency virus 1) (UniProt Q7ZJM1); assay: Inhibition against HIV-1 integrase at 25 uM
Method in brief: (§1)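 Integration reaction with HIV-1 integrase, run as in an earlier published method except for the detection step. The integration product was detected with digoxygenin-labelled oligonucleotides and an anti-digoxygenin antibody conjugated to horseradish peroxidase. Compounds were tested at 1 mM, 200 µM and 25 µM.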

[6] = target: Human immunodeficiency virus type 1 integrase (Human immunodeficiency virus 1) (UniProt Q7ZJM1); assay: Inhibitory activity against HIV-1 integrase at 1 mM
Method in brief: as §1

[7] = target: Human immunodeficiency virus type 1 integrase (Human immunodeficiency virus 1) (UniProt Q7ZJM1); assay: Inhibitory activity against HIV-1 integrase at 200 uM
Method in brief: as §1

[8] = target: Human immunodeficiency virus type 1 integrase (Human immunodeficiency virus 1) (UniProt Q7ZJM1); assay: Inhibitory activity against HIV-1 integrase at 25 uM
Method in brief: as §1

Structure (SMILES) | inhibition [1] [%] | inhibition [2] [%] | IC50 [3] [µM] | IC50 [4] [µM] | further results
OC[C@H]1O[C@@H](SC2O[C@H](CO)[C@H](O)[C@H](O)[C@H]2O)[C@H](O)[C@@H](O)[C@H]1O (some centres undefined) | < 50 | < 50 |  |  | 
O=C(/C=C/c1ccc(O)c(O)c1)O[C@H]1[C@H](O)C[C@](O)(C(=O)O)C[C@H]1OC(=O)/C=C/c1ccc(O)c(O)c1 (stereo in doubt; form 1) |  |  | 0.79 | 0.54 | 
Cc1cccc2c1C(O)=C1C(=O)C3C(O)=C(C(=O)NCNC(CO)(CO)CO)C(=O)[C@@H](N(C)C)[C@@H]3C[C@@H]1C2(C)O (some centres undefined) |  |  | 1.1 | 0.5 | 
O=C(NCCCCCCNC(=O)NNc1ccccc1)NNc1ccccc1 | < 50 | < 50 |  |  | 
O=C(/C=C\c1ccc(O)c(O)c1)OC1C(O)CC(OC(=O)/C=C\c2ccc(O)c(O)c2)(C(=O)O)CC1O (centres undefined) |  |  | 9.5 | 7.8 | 
O=C(O[C@@H]1Cc2c(O)cc(O)cc2O[C@@H]1c1cc(O)c(O)c(O)c1)c1cc(O)c(O)c(O)c1 | > 50 | > 50 |  |  | inhibition [5]: > 50%
O=C1c2c(O)ccc(O)c2C(=O)c2c(NCCNCCO)ccc(NCCNCCO)c21 [MITOXANTRONE] |  |  | 3.8 | 8 | 
NC(=O)c1ccccc1NC(=O)Nc1cc(NC(=O)Nc2ccccc2C(N)=O)c(Br)cc1Br | > 50 | > 50 |  |  | inhibition [5]: < 50%
O=C(CC(O)CCc1ccc(O)c(O)c1)O[C@H]1Cc2cc(O)c(O)cc2O[C@H]1c1ccc(O)c(O)c1 (some centres undefined) |  |  | 1.4 | 1 | 
OC[C@@H](O)[C@@H](O[C@H]1O[C@H](CO)[C@@H](O)[C@H](O)[C@H]1O)[C@H](O)[C@@H](O)CO |  |  |  |  | inhibition [6]: < 50%; inhibition [7]: < 50%
Cc1cc(O)c2c(=O)c3c(O)cc(O)c4c5c(O)cc(O)c6c(=O)c7c(O)cc(C)c8c1c2c(c34)c(c78)c65 [HYPERICIN] |  |  | 10 |  | 
CC(C)C[C@@H](C=O)NC(=O)N[C@H](C(=O)N[C@@H](CCC(N)=O)C(=O)N[C@@H](C)C=O)[C@@H]1CCN=C(N)N1 | < 50 | < 50 |  |  | 
Cc1cc(=O)oc2cc(NC(=O)[C@H](CCCN=C(N)N)NC(=O)CN)ccc12 (H-Gly-Arg-{AMC}) | < 50 | < 50 |  |  | 
O=C(NCNC(=O)NC1C(=O)NC(=O)N1CO)NC1C(=O)NC(=O)N1CO (centres undefined) | > 50 | < 50 |  |  | inhibition [5]: < 50%
COC1/C=C/OC2(C)Oc3c(C)c(O)c4c(O)c(c(C=NN5C(C)CN(Cc6ccc([N+](=O)[O-])cc6)CC5C)c(O)c4c3C2=O)NC(=O)/C(C)=C\C=C\C(C)C(O)C(C)C(O)C(C)C(OC(C)=O)C1C (centres undefined) |  |  | 20.6 | 19.7 | 
N=C(N)NCCCCNCCCNC(=N)N |  |  |  |  | inhibition [6]: < 50%; inhibition [7]: < 50%
CN[C@@H]1[C@H](O[C@H]2[C@H](O[C@H]3[C@H](O)[C@@H](O)[C@H](N=C(N)N)[C@@H](O)[C@@H]3N=C(N)N)O[C@@H](C)[C@]2(O)C=O)O[C@@H](CO)[C@H](O)[C@H]1O | < 50 | < 50 |  |  | 
CCCNC(=O)NNC(=O)c1ccccc1NC(=O)NCCC | < 50 | < 50 |  |  | 
N[C@H]1[C@@H](OP(=O)(O)O)O[C@H](CO)[C@H](O)[C@@H]1O |  |  |  |  | inhibition [6]: < 50%; inhibition [7]: < 50%
OC[C@@H](O)[C@@H](O)[C@H](O)c1cnc([C@@H](O)[C@H](O)[C@H](O)CO)cn1 |  |  |  |  | inhibition [6]: < 50%; inhibition [7]: < 50%

Structure (SMILES) | inhibition [1] [%] | inhibition [2] [%] | IC50 [3] [µM] | IC50 [4] [µM] | further results
OC[C@H]1O[C@H](OC[C@H]2OC(O)[C@H](O)[C@@H](O)[C@@H]2O)[C@H](O)[C@@H](O)[C@@H]1O (some centres undefined) |  |  |  |  | inhibition [6]: < 50%; inhibition [7]: < 50%
N/N=C(\S)Nc1ccc(N/C(S)=N/N)cc1 | > 50 | < 50 |  |  | inhibition [5]: < 50%
O=C(CCc1ccc(O)c(O)c1)c1ccc(O)c(O)c1O |  |  | 1.7 | 1 | 
C[Si](C)(C)C |  |  | 17 | 5 | 
Nc1nc(=O)c2c([nH]1)NCC(CNc1ccc(C(=O)N[C@@H](CCC(=O)O)C(=O)O)cc1)=N2 |  |  |  |  | inhibition [8]: < 50%; inhibition [6]: > 50%; inhibition [7]: > 50%
OCCNCCNC(O)C(O)CO (centres undefined) | < 50 | < 50 |  |  | 
CCC1C/C(=N\NC(N)=O)C(NNC(N)=O)C(C)C1 (centres undefined) | < 50 | < 50 |  |  | 
O=c1c(O)c(-c2ccc(O)c(O)c2)oc2cc(O)c(O)c(O)c12 [QUERCETAGETIN] |  |  | 1.3 | 0.6 | 
N=C(N)NCCCC(NC(N)=O)C(=O)O (single isomer, unassigned) | < 50 | < 50 |  |  | 
COC(=O)C1(O)C[C@H](O)[C@@H](NC(C)=O)[C@H]([C@H](O)[C@H](O)CO)O1 (some centres undefined) |  |  |  |  | inhibition [6]: < 50%; inhibition [7]: < 50%
O=C[C@H](O)[C@@H](O)C(O[C@@H]1O[C@H](CO)[C@H](O)[C@H](O)[C@H]1O)[C@H](O)CO (some centres undefined) | < 50 | < 50 |  |  | 
NC(N)=Nc1nc(CSCC/C(N)=N/S(N)(=O)=O)cs1 | < 50 | < 50 |  |  | 
N=C(NCCCCCCNC(=N)NC(=N)Nc1ccc(Cl)cc1)NC(=N)Nc1ccc(Cl)cc1 |  |  |  |  | inhibition [8]: < 50%; inhibition [6]: > 50%; inhibition [7]: < 50%
CC(C)(C)OC(=O)N[C@@H](COCc1ccccc1)C(=O)NCC(=O)N[C@@H](CCCN=C(N)N)C(=O)Nc1ccc([N+](=O)[O-])cc1 (Boc-Ser(Bn)-Gly-Arg-pNA) | > 50 | < 50 |  |  | inhibition [5]: < 50%
O=P(O)(O)O[C@@H]1O[C@H](CO)[C@@H](O)[C@H](O)[C@H]1O |  |  |  |  | inhibition [6]: < 50%; inhibition [7]: < 50%
COc1cccc2c1C(=O)c1c(O)c3c(c(O)c1C2=O)C[C@@](O)(C(=O)CO)C[C@@H]3O[C@H]1C[C@H](N)[C@H](O)[C@H](C)O1 [DOXORUBICIN] |  |  | 0.9 | 2.4 | 
Cc1cccc2c1C(O)=C1C(=O)C3C(O)=C(C(=O)NCN4CCN(C(=N)N=C(N)N)CC4)C(=O)[C@@H](N(C)C)[C@@H]3C[C@@H]1C2(C)O (some centres undefined) |  |  | 0.9 | 0.3 | 
CCCCCCCCCCCCC/C=C/C(O)C(N)CO[C@@H]1O[C@H](CO)[C@H](O)[C@H](O)[C@H]1O (some centres undefined) | > 50 | < 50 |  |  | inhibition [5]: < 50%
OCC(CO)(CO)NCCCNC(CO)(CO)CO |  |  |  |  | inhibition [6]: < 50%; inhibition [7]: < 50%
CCNC(=O)[C@H](CCCCN(N)N)NC(=O)CNC(=O)[C@H](CC(C)C)NC(=O)[C@@H](NC(=O)[C@H](O)[C@@H](O)[C@H](O)[C@H](O)CO)C(C)C | < 50 | < 50 |  |  | 

Structure (SMILES) | inhibition [1] [%] | inhibition [2] [%] | IC50 [3] [µM] | IC50 [4] [µM] | further results
CN[C@@H]1[C@H](OC2[C@@H](OC3[C@@H](N=C(N)N)[C@H](O)[C@@H](N=C(N)N)[C@H](O)[C@H]3O)O[C@@H](C)[C@]2(O)CO)O[C@@H](CO)[C@H](O)[C@H]1O (some centres undefined) |  |  |  |  | inhibition [6]: < 50%; inhibition [7]: < 50%
NC[C@@H](O)c1ccc(OC(=O)[C@H](O)[C@@H](O)C(=O)O)c(OC(=O)[C@H](O)[C@@H](O)C(=O)O)c1 | > 50 | < 50 |  |  | inhibition [5]: < 50%
CC(=O)NC1=C(O)C[C@@](O)(C(=O)O)O[C@H]1[C@@H](O)[C@H](O)CO |  |  |  |  | inhibition [6]: < 50%; inhibition [7]: < 50%
C[C@@H]1O[C@@H](OC2C[C@](O)(C(=O)CO)Cc3c(O)c4c(c(O)c32)C(=O)c2c(O)cccc2C4=O)C[C@H](N)[C@@H]1O (some centres undefined) |  |  | 2.3 | 4.1 | 
O=C(/C=C/c1ccc(O)c(O)c1)O[C@H]1[C@H](O)C[C@](O)(C(=O)O)C[C@H]1OC(=O)/C=C/c1ccc(O)c(O)c1 (stereo in doubt; form 2) |  |  | 0.25 | 0.46 | 
O=C(/C=C\c1ccc(O)c(O)c1)OC1CC(OC(=O)/C=C\c2ccc(O)c(O)c2)(C(=O)O)CC(O)C1O (centres undefined) |  |  | 0.68 | 1.08 | 
O=c1oc2c(O)c(O)cc3c(=O)oc4c(O)c(O)cc1c4c23 [ELLAGIC ACID] |  |  | 5.1 |  | 
NCCC[C@H](N)CC(=O)N[C@H]1CNC(=O)[C@H]([C@H]2C[C@H](O)NC(N)=N2)NC(=O)/C(=C/NC(N)=O)NC(=O)[C@H](CO)NC(=O)[C@H](CO)NC1=O (β3hOrn-[Dap]SS[ΔAla(Z-3-ureido)][X1]; lactam 1-C) | < 50 | < 50 |  |  | 
O=C(CNC(=O)NCc1ccoc1)NNC(=O)Nc1cccc(Cl)c1 | < 50 | < 50 |  |  | 
O=C(NC(CO)(CO)CO)C(=O)NC(CO)(CO)CO |  |  |  |  | inhibition [6]: < 50%; inhibition [7]: < 50%
N#C/C(=C\c1ccc(O)c(O)c1)C(=O)NCCCNC(=O)/C(C#N)=C/c1ccc(O)c(O)c1 |  |  | 10 | 3 | 
O=C1c2ccc(O)c(O)c2C(=O)c2c(O)ccc(O)c21 [QUINALIZARIN] |  |  | 4 | 1 | 
O=C(/C=C\c1ccc(O)c(O)c1)OC1CC(O)(C(=O)O)CC(OC(=O)/C=C\c2ccc(O)c(O)c2)C1O (centres undefined) |  |  | 0.64 | 0.66 | 
O=P(O)(O)O[C@H]1O[C@H](CO)[C@@H](O)[C@H](O)[C@@H]1O |  |  |  |  | inhibition [6]: < 50%; inhibition [7]: < 50%
O=c1c(O)cccc2cc(O)c(O)c(O)c12 [PURPUROGALLIN] |  |  | 2.1 |  | 
Cc1[nH]n(-c2cccc(NC(=O)Nc3cccc(-n4[nH]c(C)c(/N=N/c5c(O)cc(S(=O)(=O)O)c6cc([N+](=O)[O-])ccc56)c4=O)c3)c2)c(=O)c1/N=N/c1c(O)cc(S(=O)(=O)O)c2cc([N+](=O)[O-])ccc12 | > 50 | > 50 |  |  | inhibition [5]: > 50%
NNC(=O)C(O)C(O)C(O)C(O)CO (centres undefined) | > 50 | < 50 |  |  | inhibition [5]: < 50%
Cc1cccc2c1C(O)=C1C(=O)C3C(O)=C(C(=O)NNC4(C(=O)O)CCCC4)C(=O)[C@@H](N(C)C)[C@@H]3C[C@@H]1C2(C)O (some centres undefined) |  |  | 1.2 | 3.6 | 
